Results taken from ChEMBL document CHEMBL3739379, “Anti-Candida activity and cytotoxicity of a large library of new N-substituted-1,3-thiazolidin-4-one derivatives” (Eur J Med Chem, 2016).
Values after ≈ are worked out from the molar mass of the structure shown.

Key:
Type in all cases: functional
Staphylococcus aureus = test: Antibacterial activity against Staphylococcus aureus after 18 to 22 hrs by broth microdilution method
Method in brief: (§1)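 Broth microdilution per NCCLS in Mueller-Hinton II broth; isolates subcultured for purity. Compounds dissolved in DMSO, serial dilutions 256 to 0.5 µg/mL; inoculum 10^5/mL. Controls: organism without compound, medium only. Incubation 18 to 22 h at 35 °C. MIC is the lowest concentration giving complete growth inhibition, read by unaided eye.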

[Candida] sake = Antifungal activity against Candida sake clinical isolate after 24 hrs by sabouraud dextrose broth based microdilution method; details: Fermentozyma sake
Method in brief: (§2)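 Clinical isolates identified by conventional methods and subcultured for purity. Broth microdilution per NCCLS in Sabouraud dextrose broth; compounds dissolved in DMSO and serially diluted; inoculum 10^3/mL. Controls: fungi without compound, medium only. Incubated 24 h at 37 °C. MIC is the lowest concentration with complete growth inhibition by unaided eye. Values are geometric means over isolates per species.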

Escherichia coli = test: Antibacterial activity against Escherichia coli at after 18 to 22 hrs by broth microdilution method; method in brief: as §1
Nakaseomyces glabratus = test: Antifungal activity against Candida glabrata clinical isolate after 24 hrs by sabouraud dextrose broth based microdilution method; method in brief: as §2
Klebsiella oxytoca = test: Antibacterial activity against Klebsiella oxytoca after 18 to 22 hrs by broth microdilution method; method in brief: as §1
Pichia kudriavzevii = test: Antifungal activity against Candida krusei clinical isolate after 24 hrs by sabouraud dextrose broth based microdilution method; method in brief: as §2
Enterococcus faecalis = test: Antibacterial activity against […] faecalis after 18 to 22 hrs by broth microdilution method; method in brief: as §1
Candida albicans = test: Antifungal activity against Candida albicans clinical isolate after 24 hrs by sabouraud dextrose broth based microdilution method; method in brief: as §2
Enterobacter sp. = test: Antibacterial activity against Enterobacter sp. after 18 to 22 hrs by broth microdilution method; method in brief: as §1
Proteus mirabilis = test: Antibacterial activity against Proteus mirabilis after 18 to 22 hrs by broth microdilution method; method in brief: as §1
Candida parapsilosis = test: Antifungal activity against Candida parapsilosis clinical isolate after 24 hrs by sabouraud dextrose broth based microdilution method; details: Lodderomyces parapsilosis; method in brief: as §2
Staphylococcus warneri = test: Antibacterial activity against Staphylococcus warneri after 18 to 22 hrs by broth microdilution method; method in brief: as §1
[1] = tested on: Staphylococcus haemolyticus; test: Antibacterial activity against Staphylococcus haemolyticus after 18 to 22 hrs by broth microdilution method; method in brief: as §1
Candida tropicalis = test: Antifungal activity against Candida tropicalis clinical isolate after 24 hrs by sabouraud dextrose broth based microdilution method; method in brief: as §2

SMILES	MIC (Staphylococcus aureus)	MIC ([Candida] sake)	MIC (Escherichia coli)	MIC (Nakaseomyces glabratus)	MIC (Klebsiella oxytoca)	MIC (Pichia kudriavzevii)	MIC (Enterococcus faecalis)	MIC (Candida albicans)	MIC (Enterobacter sp.)	MIC (Proteus mirabilis)	MIC (Candida parapsilosis)	MIC (Staphylococcus warneri)	MIC [1]	MIC (Candida tropicalis)
O=C1CS/C(=N\N=C2CCCCCC2)N1Cc1ccc([N+](=O)[O-])cc1	> 256 µg/mL	4 µg/mL (≈ 11.1 µM)	> 256 µg/mL	32 µg/mL (≈ 88.8 µM)	> 256 µg/mL	4 µg/mL (≈ 11.1 µM)	> 256 µg/mL	128 µg/mL (≈ 355 µM)	> 256 µg/mL	> 256 µg/mL	8 µg/mL (≈ 22.2 µM)	> 256 µg/mL	> 256 µg/mL	16 µg/mL (≈ 44.4 µM)
CC1CCC(=N/N=C2\SCC(=O)N2Cc2ccc([N+](=O)[O-])cc2)CC1 (stereo unspecified)	> 256 µg/mL	4 µg/mL (≈ 11.1 µM)	> 256 µg/mL	16 µg/mL (≈ 44.4 µM)	> 256 µg/mL	8 µg/mL (≈ 22.2 µM)	> 256 µg/mL	32 µg/mL (≈ 88.8 µM)	> 256 µg/mL	> 256 µg/mL	8 µg/mL (≈ 22.2 µM)	> 256 µg/mL	> 256 µg/mL	32 µg/mL (≈ 88.8 µM)
CCCC/C(CC)=N/N=C1\SCC(=O)N1Cc1ccc([N+](=O)[O-])cc1	> 256 µg/mL	2 µg/mL (≈ 5.52 µM)	> 256 µg/mL	8 µg/mL (≈ 22.1 µM)	> 256 µg/mL	16 µg/mL (≈ 44.1 µM)	> 256 µg/mL	2 µg/mL (≈ 5.52 µM)	> 256 µg/mL	> 256 µg/mL	16 µg/mL (≈ 44.1 µM)	> 256 µg/mL	> 256 µg/mL	2 µg/mL (≈ 5.52 µM)
CCCCCC/C(C)=N/N=C1\SCC(=O)N1Cc1ccc([N+](=O)[O-])cc1	> 256 µg/mL	256 µg/mL (≈ 680 µM)	> 256 µg/mL	2 µg/mL (≈ 5.31 µM)	> 256 µg/mL	128 µg/mL (≈ 340 µM)	> 256 µg/mL	4 µg/mL (≈ 10.6 µM)	> 256 µg/mL	> 256 µg/mL	256 µg/mL (≈ 680 µM)	> 256 µg/mL	> 256 µg/mL	128 µg/mL (≈ 340 µM)
C/C(=N\N=C1/SCC(=O)N1CN1C(=O)c2ccccc2C1=O)c1ccccc1	> 256 µg/mL	8 µg/mL (≈ 20.4 µM)	> 256 µg/mL	8 µg/mL (≈ 20.4 µM)	> 256 µg/mL	8 µg/mL (≈ 20.4 µM)	> 256 µg/mL	2 µg/mL (≈ 5.1 µM)	> 256 µg/mL	> 256 µg/mL	8 µg/mL (≈ 20.4 µM)	> 256 µg/mL	> 256 µg/mL	8 µg/mL (≈ 20.4 µM)
O=C1c2ccccc2C(=O)N1CN1C(=O)CS/C1=N\N=C\c1cccc2ccccc12	> 256 µg/mL	128 µg/mL (≈ 299 µM)	> 256 µg/mL	16 µg/mL (≈ 37.3 µM)	> 256 µg/mL	128 µg/mL (≈ 299 µM)	> 256 µg/mL	256 µg/mL (≈ 597 µM)	> 256 µg/mL	> 256 µg/mL	128 µg/mL (≈ 299 µM)	> 256 µg/mL	> 256 µg/mL	128 µg/mL (≈ 299 µM)
CC1CCCC/C1=N\N=C1/SCC(=O)N1CN1C(=O)c2ccccc2C1=O (stereo unspecified)	> 256 µg/mL	2 µg/mL (≈ 5.2 µM)	> 256 µg/mL	8 µg/mL (≈ 20.8 µM)	> 256 µg/mL	16 µg/mL (≈ 41.6 µM)	> 256 µg/mL	4 µg/mL (≈ 10.4 µM)	> 256 µg/mL	> 256 µg/mL	16 µg/mL (≈ 41.6 µM)	> 256 µg/mL	> 256 µg/mL	2 µg/mL (≈ 5.2 µM)
CC1CC/C(=N\N=C2/SCC(=O)N2Cc2ccc([N+](=O)[O-])cc2)C1 (stereo unspecified)	> 256 µg/mL	256 µg/mL (≈ 739 µM)	> 256 µg/mL	16 µg/mL (≈ 46.2 µM)	> 256 µg/mL	256 µg/mL (≈ 739 µM)	> 256 µg/mL	2 µg/mL (≈ 5.77 µM)	> 256 µg/mL	> 256 µg/mL	64 µg/mL (≈ 185 µM)	> 256 µg/mL	> 256 µg/mL	128 µg/mL (≈ 370 µM)
CC1CCC(=N/N=C2\SCC(=O)N2CN2C(=O)c3ccccc3C2=O)CC1 (stereo unspecified)	> 256 µg/mL	4 µg/mL (≈ 10.4 µM)	> 256 µg/mL	32 µg/mL (≈ 83.2 µM)	> 256 µg/mL	8 µg/mL (≈ 20.8 µM)	> 256 µg/mL	2 µg/mL (≈ 5.2 µM)	> 256 µg/mL	> 256 µg/mL	8 µg/mL (≈ 20.8 µM)	> 256 µg/mL	> 256 µg/mL	8 µg/mL (≈ 20.8 µM)
